Like-named read-outs stand apart in the source and are kept apart here. Marks after values point to notes of the source that are not given here.
Assays:
[1] = system: HMOX1 in N2a-APPswe cells; assay: HMOX1 protein levels, western blot; type: cell-based, mouse; conditions: 250 μM, 24 h, vs control
In short: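 N2a-APPswe cells treated 24 h with test compound at 250 μM. HMOX1 detected by western blot after milk blocking 1 h RT; anti-HMOX1 1:1000 in 5% BSA/TBS-T overnight at 4°C, then HRP secondary 1 h RT.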

APP/PS1 female mice [2] = assay: Demographic and metabolic parameters of 6-month-old females; type: in vivo, mouse; conditions: 6-month-old APP/PS1 females, 50 mg/kg, 1 month
In short: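 WT and APP/PS1 females given PBS vehicle or test compound at 50 mg/kg (APP/PS1 only) intranasally for 1 month. Recorded body weight, adipose tissue weight, fasting glucose and triglycerides. Mean ± SEM of five to six animals.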

APP/PS1 male mice [3] = assay: Y-maze test; type: in vivo, mouse; conditions: 100 mg/kg, 1 month
In short: (§1)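 Behavioural testing in 10-month-old APP/PS1 and WT littermate males, randomised n = 5 per group. Intranasal PBS or test compound at 100 mg/kg for 1 month. Distance travelled also recorded.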

[4] = system: AKT/GSK3β signaling in N2a-APPswe cells; assay: AKT and GSK3β phosphorylation, western blot; type: cell-based, mouse; conditions: 250 μM, 30 min
In short: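 Murine N2a-APPswe cells exposed to test compound at 250 μM for 5, 15 or 30 min; basal pAKT in untreated N2a-wt and N2a-APPswe read at 30 min. Protein by BCA; lysates denatured 5 min at 95°C. Membranes blocked 1 h RT in 5% BSA for phospho-proteins, primaries 1:1000 overnight at 4°C, HRP secondaries 1 h RT.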

APP/PS1 female mice [5] = assay: Brain protein levels of 6-month-old females, western blot; type: in vivo, mouse; conditions: 50 mg/kg, 1 month
In short: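 Females received PBS or test compound at 50 mg/kg (APP/PS1 only) intranasally for 1 month. Brain hAPP, BACE1, iNOS, pro-IL-1β, HMOX1 and p44/42 MAPK assessed by western blot, with milk or BSA (phospho) blocking 1 h RT. Mean ± SEM of five animals; one-way ANOVA with Dunnett's or Tukey's test, p < 0.05.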

APP/PS1 female mice [6] = assay: Aβ40 and Aβ42 levels in brain and plasma of 6-month-old females; type: in vivo, mouse; conditions: 1 month
In short: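 WT and APP/PS1 females given PBS vehicle or test compound at 50 mg/kg (APP/PS1 only) intranasally, without anaesthesia, by micropipette for 1 month; groups of 5 per arm. Brain Aβ40 and Aβ42 quantified. Mean ± SEM of five to six animals.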

BACE1 = BACE1 (Homo sapiens, UniProt P56817); assay: BACE1 activity assay; type: biochemical; conditions: cell-free, tested at 50, 100 and 250 μM (Table S1)
Chain of BACE1 (P56817 46-457 limits assumed): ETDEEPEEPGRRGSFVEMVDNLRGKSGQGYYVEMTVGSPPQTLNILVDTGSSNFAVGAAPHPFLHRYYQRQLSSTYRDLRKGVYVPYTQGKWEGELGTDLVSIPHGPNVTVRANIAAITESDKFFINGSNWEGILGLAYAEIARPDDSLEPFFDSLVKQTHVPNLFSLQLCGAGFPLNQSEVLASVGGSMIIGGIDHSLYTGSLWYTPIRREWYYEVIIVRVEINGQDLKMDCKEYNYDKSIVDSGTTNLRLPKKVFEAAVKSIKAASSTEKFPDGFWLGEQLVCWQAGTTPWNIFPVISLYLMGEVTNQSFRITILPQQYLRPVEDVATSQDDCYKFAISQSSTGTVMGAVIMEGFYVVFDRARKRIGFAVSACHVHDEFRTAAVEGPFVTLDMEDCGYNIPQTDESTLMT

[7] = cited from earlier work; for dose-normalized AUC t in plasma: oral
[8] = Pharmacokinetics after intranasal administration; type: in vivo, mouse; conditions: for Kp: B6C3F1, mouse, inhaled or intranasal, 100 mg/kg; for AUC t / AUCinf: WT mice
In short: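 WT B6C3F1 mice (25–30 g), acclimatised ≥7 days with food and water ad libitum, given test compound intranasally at 100 mg/kg. Plasma, brain and lung sampled at 5, 15, 30, 60, 120 and 180 min; n = 4. AUCt and AUCinf derived from concentration–time profiles.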

WT female mice = assay: Safety: histopathology and serum biochemistry after 1 month intranasal dosing; type: in vivo, mouse; conditions: intranasal 100 mg/kg
In short: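 11-month-old WT females given intranasal PBS or test compound at 100 mg/kg for 1 month. Histopathology of heart, hippocampus, lung, liver and kidney. Serum GOT, GGT, ALP, albumin, creatinine and urea reported as mg/dL or IU/L.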

[9] = system: BV-2 cells exposed to LPS; assay: Nos2 and Il-1β mRNA in LPS-stimulated microglia, real-time RT-PCR; type: cell-based, mouse; conditions: BV-2, 250 μM, LPS 50 ng/mL, 18 h
In short: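 BV-2 cells given test compound at 250 μM, LPS 50 ng/mL added 30 min later, incubated 18 h. Nos2 and Il-1β mRNA measured by real-time RT-PCR. Mean ± SEM of four independent experiments, relative to untreated control.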

Nrf2 in N2a-APPswe cells [10] = assay: Nrf2 cytoplasmatic and nuclear protein levels, western blot; type: cell-based, mouse; conditions: 250 μM, 6 h, vs untreated cells
In short: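 N2a-APPswe cells exposed to test compound at 250 μM for 2, 4 and 6 h. Cytoplasmic and nuclear Nrf2 assessed by western blot.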

[11] = system: BV-2 cells exposed to LPS; assay: Nitric oxide production; type: cell-based, mouse; conditions: BV-2, 250 μM, LPS 50 ng/mL, 24 h
In short: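 BV-2 microglia given test compound at 250 μM, then LPS 50 ng/mL 30 min later, for 24 h. Nitrite measured in supernatants by Griess assay at 550 nm against a sodium nitrite standard curve. Mean ± SEM of four independent experiments, relative to untreated control.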

Nrf2 in N2a-APPswe cells [12] = assay: Nrf2 activation, Nrf2 Transcription Factor Assay Kit; type: cell-based, mouse; conditions: 250 μM
In short: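 N2a-APPswe cells exposed to test compound at 250 μM for 2, 4 and 6 h. Nrf2 activation determined with a commercial kit.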

APP/PS1 male mice [13] = assay: Novel object recognition test; type: in vivo, mouse; conditions: APP/PS1 males, 100 mg/kg, 1 month
In short: as §1

[14] = APP/PS1 males, not statistically significant
[15] = 6-month-old APP/PS1 females + Iso 50 mg/kg
[16] = 6-month-old APP/PS1 females, 50 mg/kg, vs untreated

SMILES: CC=Cc1ccc(O)c(OC)c1 [Iso, 2‐methoxy‐4‐(prop‐1‐en‐1‐yl) phenol]
- HMOX1 protein levels [1]: significant increase
- adipose tissue weight (APP/PS1 female mice [2]): did not reduce
- Y-maze entries in the novel arm (APP/PS1 male mice [3]; [14]): reversed this trend
- Y-maze time spent in the novel arm (APP/PS1 male mice [3]; [14]): reversed this trend
- Y-maze distance traveled (APP/PS1 male mice [3]; males): not affected
- AKT phosphorylated levels [4]: AKT activation
- GSK3β phosphorylated (Ser9) levels [4]: GSK3β inactivation
- decrease in brain p44/42 MAPK phosphorylated levels (APP/PS1 female mice [5]; 6-month-old APP/PS1 females): reverted
- increase in brain HMOX1 protein levels (APP/PS1 female mice [5]; 6-month-old APP/PS1 mice, p = 0.068): 1.5 fold
- brain APP protein levels (APP/PS1 female mice [5]; 6-month-old mice): not altered
- plasma Aβ40 levels (APP/PS1 female mice [6]; [15]): 72.29 ± 7.271 picograms per milliliter
- plasma Aβ42 levels (APP/PS1 female mice [6]; [15]): 83.88 ± 9.498 picograms per milliliter
- brain Aβ40 levels (APP/PS1 female mice [6]; [16]): decreased
- brain Aβ42 levels (APP/PS1 female mice [6]; [16]): decreased
- BACE1 activity (BACE1): inhibited
- alpha half-life distribution time ([7]; after intravenous dosing): 7 to 10 min
- steady-state apparent volume of distribution ([7]; after intravenous dosing): 11 to 25.2 L/kg
- dose-normalized AUCinf in plasma ([7]; intravenous 35 mg/kg, mice): 6.76 µg·min/mL/kg
- dose-normalized AUC t in plasma ([7]; first listed of doses 35, 70 and 140 mg/kg, mice): 1.91 µg·min/mL/kg
- dose-normalized AUC t in plasma ([7]; second listed of doses 35, 70 and 140 mg/kg, mice): 1.68 µg·min/mL/kg
- dose-normalized AUC t in plasma ([7]; third listed of doses 35, 70 and 140 mg/kg, mice): 1.45 µg·min/mL/kg
- Kp ([8]; brain and plasma): 0.23
- Kp ([8]; lung and plasma): 6.73
- AUC t ([8]; brain, intranasal 100 mg/kg): 140.87 ^c μg.min/g
- AUCinf ([8]; brain, intranasal 100 mg/kg): 142.15 ^c μg.min/g
- dose-normalized AUC t in plasma ([8]; intranasal 100 mg/kg, mice): 5.99 µg·min/mL/kg
- dose-normalized AUCinf in plasma ([8]; intranasal 100 mg/kg, mice): 6.04 µg·min/mL/kg
- AUC t ([8]; lung, intranasal 100 mg/kg): 4030.85 ^c μg.min/g
- AUCinf ([8]; lung, intranasal 100 mg/kg): 4091.75 ^c μg.min/g
- LDL cholesterol (WT female mice; 11-month-old WT females): reduction
- hippocampus histopathology (WT female mice; WT females): Increased cell activation
- kidney histopathology (WT female mice; WT females): cellular eosinophilia and tubular epithelial hypertrophy
- liver histopathology (hepatic steatosis seen in VEH) (WT female mice; WT females): also maintained
- serum albumin (WT female mice; WT females): no alterations were detected
- serum alkaline phosphatase (ALP) (WT female mice; WT females): no alterations were detected
- serum creatinine (WT female mice; WT females): no alterations were detected
- serum gamma-glutamyl transferase (GGT) (WT female mice; WT females): no alterations were detected
- serum glutamic oxaloacetic transaminase (GOT) (WT female mice; WT females): no alterations were detected
- serum urea (WT female mice; WT females): no alterations were detected
- heart histopathology (WT female mice; WT females, vs VEH): No histopathological changes were observed
- LPS-induced Il-1β gene expression [9]: reduced
- LPS-induced Nos2 gene expression [9]: reduced
- Nrf2 nuclear levels (Nrf2 in N2a-APPswe cells [10]): significantly increased
- LPS-triggered nitrite production [11]: significantly decreased
- Nrf2 activation (ELISA kit) (Nrf2 in N2a-APPswe cells [12]): increased Nrf2 activation
- percentage of investigations in the novel object (decreased in APP/PS1 VEH) (APP/PS1 male mice [13]): reverted
- recognition index (lowered in APP/PS1 VEH) (APP/PS1 male mice [13]): reversed

Source: paper PMC13435124 (The FASEB Journal, 2026)
